Columns and labels:
TAK1 = target: T1, TAK1 (Homo sapiens, UniProt O43318); assay: Potency of takinib analogues against TAK1; type: biochemical
T1 sequence (O43318 1-303 limits assumed): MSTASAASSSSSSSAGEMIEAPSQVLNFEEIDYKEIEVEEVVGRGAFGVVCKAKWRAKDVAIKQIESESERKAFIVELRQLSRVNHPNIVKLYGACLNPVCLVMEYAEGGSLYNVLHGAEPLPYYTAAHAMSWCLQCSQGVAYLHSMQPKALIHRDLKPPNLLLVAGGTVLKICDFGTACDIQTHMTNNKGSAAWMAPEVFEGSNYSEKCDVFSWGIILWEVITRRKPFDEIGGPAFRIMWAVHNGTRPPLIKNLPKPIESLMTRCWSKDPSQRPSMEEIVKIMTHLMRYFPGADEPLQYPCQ

ULK2 = target: T2, ULK2 (Homo sapiens, UniProt Q8IYT8); assay: MRC Dundee kinase panel screen at 10 μM; type: biochemical
T2 sequence (Q8IYT8 1-1036): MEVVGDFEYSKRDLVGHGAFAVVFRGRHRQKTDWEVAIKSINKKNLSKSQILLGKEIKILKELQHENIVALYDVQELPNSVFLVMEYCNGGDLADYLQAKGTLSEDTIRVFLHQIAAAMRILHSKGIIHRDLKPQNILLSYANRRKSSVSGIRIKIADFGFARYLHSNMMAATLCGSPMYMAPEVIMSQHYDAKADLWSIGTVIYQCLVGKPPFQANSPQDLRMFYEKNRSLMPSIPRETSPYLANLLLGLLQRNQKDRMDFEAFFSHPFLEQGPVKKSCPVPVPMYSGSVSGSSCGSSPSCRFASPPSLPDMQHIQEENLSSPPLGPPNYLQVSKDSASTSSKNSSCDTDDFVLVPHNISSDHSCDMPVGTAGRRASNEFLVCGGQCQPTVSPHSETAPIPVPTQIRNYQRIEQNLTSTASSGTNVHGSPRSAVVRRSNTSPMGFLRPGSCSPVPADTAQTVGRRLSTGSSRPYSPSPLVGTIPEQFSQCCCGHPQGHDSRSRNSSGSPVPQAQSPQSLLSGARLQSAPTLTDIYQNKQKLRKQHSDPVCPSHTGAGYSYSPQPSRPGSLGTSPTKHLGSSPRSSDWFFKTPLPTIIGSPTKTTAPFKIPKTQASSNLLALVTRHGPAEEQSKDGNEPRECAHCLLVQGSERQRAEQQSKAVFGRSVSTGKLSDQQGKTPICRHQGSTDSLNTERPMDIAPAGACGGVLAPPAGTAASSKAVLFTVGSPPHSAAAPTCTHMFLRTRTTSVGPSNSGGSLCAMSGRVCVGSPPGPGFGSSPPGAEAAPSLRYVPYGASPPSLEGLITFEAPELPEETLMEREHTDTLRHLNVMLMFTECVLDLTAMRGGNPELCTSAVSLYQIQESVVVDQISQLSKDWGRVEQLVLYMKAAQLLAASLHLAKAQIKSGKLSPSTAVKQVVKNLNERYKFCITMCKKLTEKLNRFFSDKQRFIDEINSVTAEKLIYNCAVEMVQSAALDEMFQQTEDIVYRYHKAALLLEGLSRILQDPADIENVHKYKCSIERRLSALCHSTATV

IRAK1 [1] = target: T3, IRAK1 (Homo sapiens, UniProt P51617); assay: Dose–response of top 10 kinase hits; type: biochemical; settings: read-out: IC50 IRAK1, n = 2
MAP4K5 = MAP4K5 (Homo sapiens, UniProt Q9Y4K4); assay: MRC Dundee kinase panel screen at 10 μM; type: biochemical
CLK2 = CLK2 (Homo sapiens, UniProt P49760); assay: Dose–response of top 10 kinase hits; type: biochemical
IRAK1 [2] = target: T3, IRAK1; assay: MRC Dundee kinase panel screen at 10 μM; type: biochemical
CIA mouse model = CIA mouse model of inflammatory arthritis; type: in vivo, DBA/1 mice
Summary of the method: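 Type II collagen emulsified 1:1 with Freund's complete adjuvant; mice anaesthetised with isoflurane and given intradermal tail-base injections (400 μg collagen total) on days 0 and 21, then randomised by body weight on day 21.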

[3] = 50 mg/kg IP, all joints (paws and knees), vs vehicle

CLK2, sequence (P49760 whole entry): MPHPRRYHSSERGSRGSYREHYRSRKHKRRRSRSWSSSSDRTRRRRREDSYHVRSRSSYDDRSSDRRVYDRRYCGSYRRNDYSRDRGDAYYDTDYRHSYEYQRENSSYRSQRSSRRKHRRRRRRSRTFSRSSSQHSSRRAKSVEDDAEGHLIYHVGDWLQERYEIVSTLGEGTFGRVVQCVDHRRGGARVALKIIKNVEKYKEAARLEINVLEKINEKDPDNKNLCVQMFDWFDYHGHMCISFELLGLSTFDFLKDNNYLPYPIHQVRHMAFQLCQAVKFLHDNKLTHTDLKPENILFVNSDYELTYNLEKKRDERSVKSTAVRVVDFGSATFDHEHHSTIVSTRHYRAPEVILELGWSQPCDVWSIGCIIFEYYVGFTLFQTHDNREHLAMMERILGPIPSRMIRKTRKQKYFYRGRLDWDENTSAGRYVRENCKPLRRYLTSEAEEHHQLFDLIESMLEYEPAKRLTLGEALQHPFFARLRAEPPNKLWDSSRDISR
T3 sequence (P51617 whole entry): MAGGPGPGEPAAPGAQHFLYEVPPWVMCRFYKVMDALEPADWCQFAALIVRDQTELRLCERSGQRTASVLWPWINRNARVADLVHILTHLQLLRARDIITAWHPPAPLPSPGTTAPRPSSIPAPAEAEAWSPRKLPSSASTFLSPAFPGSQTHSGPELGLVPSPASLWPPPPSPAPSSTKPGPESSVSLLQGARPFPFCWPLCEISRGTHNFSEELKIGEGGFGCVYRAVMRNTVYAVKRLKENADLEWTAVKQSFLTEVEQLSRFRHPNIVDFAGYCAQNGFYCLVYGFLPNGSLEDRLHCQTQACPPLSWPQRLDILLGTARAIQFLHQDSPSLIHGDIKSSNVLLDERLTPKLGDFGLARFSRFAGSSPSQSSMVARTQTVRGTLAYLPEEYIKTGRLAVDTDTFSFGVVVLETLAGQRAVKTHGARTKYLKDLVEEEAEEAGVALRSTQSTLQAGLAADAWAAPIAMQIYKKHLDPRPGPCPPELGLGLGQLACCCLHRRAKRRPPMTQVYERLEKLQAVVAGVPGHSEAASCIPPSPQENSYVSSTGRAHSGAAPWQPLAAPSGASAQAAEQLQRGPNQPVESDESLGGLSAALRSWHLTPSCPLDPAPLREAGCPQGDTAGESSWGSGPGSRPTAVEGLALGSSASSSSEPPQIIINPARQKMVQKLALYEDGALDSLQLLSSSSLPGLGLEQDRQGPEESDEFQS
MAP4K5, sequence (Q9Y4K4 whole entry): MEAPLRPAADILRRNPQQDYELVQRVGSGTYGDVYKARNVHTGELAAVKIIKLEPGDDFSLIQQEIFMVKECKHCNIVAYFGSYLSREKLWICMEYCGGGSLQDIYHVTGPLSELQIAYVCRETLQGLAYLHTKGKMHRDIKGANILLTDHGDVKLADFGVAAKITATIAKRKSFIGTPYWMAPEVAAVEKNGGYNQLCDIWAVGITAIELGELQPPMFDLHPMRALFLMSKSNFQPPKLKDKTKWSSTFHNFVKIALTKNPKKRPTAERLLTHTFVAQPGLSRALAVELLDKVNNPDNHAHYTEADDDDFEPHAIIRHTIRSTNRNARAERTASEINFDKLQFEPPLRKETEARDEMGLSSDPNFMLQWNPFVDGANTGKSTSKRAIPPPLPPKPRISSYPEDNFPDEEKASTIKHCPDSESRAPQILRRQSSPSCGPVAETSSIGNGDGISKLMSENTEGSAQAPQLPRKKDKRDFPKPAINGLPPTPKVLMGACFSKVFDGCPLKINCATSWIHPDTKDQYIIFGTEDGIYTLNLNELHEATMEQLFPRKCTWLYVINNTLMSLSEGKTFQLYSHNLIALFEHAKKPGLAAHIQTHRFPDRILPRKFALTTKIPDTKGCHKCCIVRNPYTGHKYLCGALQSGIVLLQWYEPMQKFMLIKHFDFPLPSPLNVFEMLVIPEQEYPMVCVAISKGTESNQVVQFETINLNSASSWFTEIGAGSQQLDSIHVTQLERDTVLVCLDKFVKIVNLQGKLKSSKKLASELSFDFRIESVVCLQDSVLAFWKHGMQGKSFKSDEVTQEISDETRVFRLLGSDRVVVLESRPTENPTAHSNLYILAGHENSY

`CCCn1c(NC(=O)c2cccc(C(N)=O)c2)nc2ccc(CN3CCCCC3)cc21` [HS-276] showed a Ki (TAK1; TAK1) of 2.5 nM, an IC50 (TAK1; read-out: TAK1 IC50) of 2.5 nM and an enzymatic activity (ULK2) of less than 15%. The IC50 (IRAK1 [1]) was 264 nM, the enzymatic activity (MAP4K5) was less than 15% and the “TAK1 more potently inhibited than CLK2” value (CLK2; from dose–response IC50 values) was 3.6 fold. The IC50 (CLK2; read-out: IC50 CLK2, dose–response, n = 2) was 29 nM, the enzymatic activity (IRAK1 [2]) was less than 15% and the “reduction of arthritic clinical score” value (CIA mouse model; 10 mg/kg QD PO) was 18%. The “reduction of disease clinical score” value (CIA mouse model; 25 mg/kg IP) was 36%, the “reduction of arthritic clinical score” value (CIA mouse model; 30 mg/kg QD PO) was 35% and the disease onset (CIA mouse model; 50 mg/kg IP) was “significantly delayed disease onset”. For the same compound, the “reduction of mean clinical score” value (CIA mouse model; 50 mg/kg IP) was 85%, the “reduction of bone resorption score” value (CIA mouse model; [3]) was 87% and the “reduction of cartilage damage score” value (CIA mouse model; [3]) was 76%. The “reduction of inflammation score” value (CIA mouse model; [3]) was 62%, the “reduction of pannus score” value (CIA mouse model; [3]) was 86% and the “reduction of periosteal bone formation score” value (CIA mouse model; [3]) was 93%. For the same compound, the clinical arthritis scores (CIA mouse model; 50 mg/kg, days 26 through 36, vs disease control) was “significantly reduced”, the “reduction of AUC of clinical arthritis scores” value (CIA mouse model; 50 mg/kg, vs disease control mice) was 85% and the disease onset (CIA mouse model; 10 and 30 mg/kg QD PO and 25 mg/kg IP, vs vehicle) was “did not significantly delay disease onset”. It also gave a disease incidence (CIA mouse model; day 36, 50 mg/kg IP, vehicle 92%) of 75%.
